Measured values reported in ChEMBL document CHEMBL1250478 (J Med Chem, 2010).
The source made the active and inactive calls. No cut-off for these calls is given here.

Legend:
Plasmodium falciparum [1] = assay: Ratio of compound IC50 to chloroquine IC50 for chloroquine-resistant Plasmodium falciparum 7G8; assay type: functional
[2] = Therapeutic index, ratio of IC50 for mice (Mus musculus) spleen lymphocytes to IC50 for chloroquine-resistant Plasmodium falciparum Dd2; assay type: tissue-based; conditions: read-out: Ratio IC50
Plasmodium falciparum [3] = assay: Ratio of compound IC50 to chloroquine IC50 for chloroquine-sensitive Plasmodium falciparum D6; assay type: functional
Plasmodium falciparum [4] = assay: Ratio of compound IC50 to chloroquine IC50 for chloroquine-resistant Plasmodium falciparum Dd2; assay type: functional
Plasmodium berghei [5] = assay: Antiplasmodial activity against Plasmodium berghei infected in NMRI mice (Mus musculus) assessed as parasitaemia level at 30 mg/kg, subcutaneously after 3 days relative to control; assay type: functional; conditions: route subcutaneous
Summary of the method: (§1)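 P. berghei blood diluted in saline to 10^8 parasitized erythrocytes/mL; 0.2 mL given i.v. to groups of 3 female NMRI mice (controls 5). Compounds dosed at 10 ml/kg either once on day 1 (oral gavage or subcutaneous) or orally at 4, 24, 48, 72 h post-infection. Parasitemia read by FACS on 100,000 RBCs from tail blood on day 3 (single dose) or day 4 (quadruple dose). Activity = % reduction versus control mean. Survival monitored to 30 days.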

Plasmodium berghei [6] = assay: Antiplasmodial activity against Plasmodium berghei infected in NMRI mice (Mus musculus) assessed as parasitaemia level at 30 mg/kg, perorally administered as 4 consecutive doses measured after 3 days post last dose relative to control; assay type: functional; conditions: route oral; summary of the method: as §1
Plasmodium berghei [7] = assay: Antiplasmodial activity against Plasmodium berghei infected in NMRI mice (Mus musculus) assessed as survival rate at 30 mg/kg, subcutaneously administered as single dose; assay type: functional; conditions: route subcutaneous; summary of the method: as §1
Plasmodium berghei [8] = assay: Antiplasmodial activity against Plasmodium berghei infected in NMRI mice (Mus musculus) assessed as survival rate at 30 mg/kg, perorally administered as single dose; assay type: functional; conditions: route oral; summary of the method: as §1
Plasmodium berghei [9] = assay: Antiplasmodial activity against Plasmodium berghei infected in NMRI mice (Mus musculus) assessed as survival rate at 30 mg/kg, perorally administered as 4 consecutive doses measured post last dose; assay type: functional; conditions: route oral; summary of the method: as §1
Heme = assay: Binding affinity to heme after 4 hrs by equilibrium binding assay
Summary of the method: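 Heme stock in NaOH, diluted to 5 µM in 100 mM phosphate buffer pH 5.7 and equilibrated 4 h. Optical titration by successive addition of compound, with pH held within ±0.05. Apparent dissociation constants from nonlinear least-squares fitting, assuming 2:1 heme:drug stoichiometry.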

[10] = Solubility of the compound; assay type: physicochemical
Plasmodium berghei [11] = assay: Antiplasmodial activity against Plasmodium berghei infected in NMRI mice (Mus musculus) assessed as parasitaemia level at 30 mg/kg, perorally administered as single dose measured after 3 days relative to control; assay type: functional; conditions: route oral; summary of the method: as §1
[12] = Inhibition of beta-hematin formation after 24 hrs; assay type: functional
Summary of the method: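 40 µM heme in 0.67 M sodium acetate pH 4.8 with 0.0005 g/L Tween20, compound at 0–1000 µM. Incubated 24 h at 37 °C in the dark, then read at 415/630 nm. IC50 taken as (Dmax − Dinitial)/2. Duplicate assays, run twice.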

[13] = Drug level in NMRI mice (Mus musculus) erythrocytes infected with chloroquine-sensitive Plasmodium falciparum D6 after 1 hr; assay type: ADME, cell-based; conditions: erythrocyte
Summary of the method: (§2)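 Sorbitol-synchronized mature trophozoites (about 10% parasitemia) in 5 mL complete medium, drug at about 5 µM initial medium concentration. Medium sampled over time and analyzed by C18 HPLC. NH4Cl (10 mM) added 10 min before sampling to release accumulated drug; uptake is the difference from the 1 h level. DV concentration assumes 6 × 10^7 PRBCs and a 4 fL DV. Accumulation ratio is DV/medium concentration.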

[14] = Drug level in erythrocytes infected with chloroquine-resistant Plasmodium falciparum Dd2 after 1 hr; conditions: erythrocyte
Plasmodium falciparum [15] = assay: Antiplasmodial activity against chloroquine-resistant Plasmodium falciparum Dd2 early trophozoites infected in NMRI mice (Mus musculus) RBC assessed as inhibition of hemozoin formation at 100 nM after 24 hrs by microscopic analysis; assay type: functional, organism-based
Summary of the method: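 D6 and Dd2 cultures synchronized to ring stage with 5% sorbitol, suspended at 1% hematocrit and exposed to drug (from 1 mM stock) for 24 h at 37 °C under 5% O2/5% CO2/90% N2. Giemsa-stained smears examined by microscopy for hemozoin, parasitemia and parasite morphology.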

Plasmodium falciparum [16] = assay: Antiplasmodial activity against chloroquine-sensitive Plasmodium falciparum D6 early trophozoites infected in NMRI mice (Mus musculus) RBC assessed as inhibition of hemozoin formation at 100 nM after 24 hrs by microscopic analysis; assay type: functional, organism-based
Summary of the method: (§3)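 Ring-stage D6 parasites synchronized with 5% sorbitol, suspended at 1% hematocrit and drug added from 1 mM stock. Incubated 24 h at 37 °C under 5% O2/5% CO2/90% N2 alongside a no-drug control. Giemsa-stained smears were used for parasitemia and for microscopic examination of hemozoin and parasite morphology.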

Plasmodium falciparum [17] = assay: Antiplasmodial activity against synchronized chloroquine-resistant Plasmodium falciparum Dd2 infected in NMRI mice (Mus musculus) RBC assessed as inhibition of hemozoin formation at 1000 nM after 24 hrs by colorimetric analysis; assay type: functional, organism-based
Summary of the method: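 Sorbitol-synchronized D6 and Dd2 cultures at 1% hematocrit were drug-treated for 24 h at 37 °C. Parasites were freed by freeze-thaw and saponin/Triton lysis buffer (37 °C, 30 min). Hemozoin was pelleted at 215,000 g, washed with acetone and PBS, then dissolved in 0.2 N NaOH. Heme was quantified by A400 (ε 91,000 cm-1M-1) per parasitized erythrocyte. Baseline was taken from 0 h culture.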

Plasmodium falciparum [18] = assay: Antiplasmodial activity against synchronized chloroquine-sensitive Plasmodium falciparum D6 infected in NMRI mice (Mus musculus) RBC assessed as inhibition of hemozoin formation at 1000 nM after 24 hrs by colorimetric analysis; assay type: functional, organism-based
Summary of the method: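 D6 cultures synchronized with sorbitol, held at 1% hematocrit, drug-treated 24 h at 37 °C. Parasites freeze-thawed, then lysed 30 min at 37 °C in saponin/Triton X-100 buffer. Hemozoin pelleted at 215,000 g, washed with acetone and PBS, dissolved 2 h in 0.2 N NaOH. Heme read at A400 (ε 91,000 cm-1M-1) and expressed per parasitized erythrocyte. A 0 h culture gave the baseline.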

[19] = Drug level in chloroquine-sensitive Plasmodium falciparum D6 digestive vacuole assessed as ratio of drug level in vacuole to medium at 5 uM after 1 hr; assay type: ADME; conditions: plasmodium falciparum d6, 1 h; summary of the method: as §2
[20] = Drug level in chloroquine-sensitive Plasmodium falciparum D6 digestive vacuole after 1 hr; assay type: ADME; conditions: plasmodium falciparum d6, 1 h; summary of the method: as §2
Plasmodium falciparum [21] = assay: Inhibition of hemozoin formation in early trophozoites of chloroquine-sensitive Plasmodium falciparum D6 infected in RBC assessed as enlarged digestive vacuole at 100 nM after 24 hrs by microscopic analysis; assay type: functional, organism-based; summary of the method: as §3
[22] = Drug level in chloroquine-sensitive Plasmodium falciparum Dd2 digestive vacuole assessed as ratio of drug level in vacuole to medium at 5 uM after 1 hr; assay type: ADME; conditions: plasmodium falciparum dd2, 1 h, in the assay text read “chloroquine-resistant” for “chloroquine-sensitive”; summary of the method: as §2
Plasmodium berghei [23] = assay: Antiplasmodial activity against Plasmodium berghei infected in NMRI mice (Mus musculus) assessed as survival rate at 44 mg/kg, perorally administered as 4 consecutive doses measured post last dose; assay type: functional; conditions: route oral; summary of the method: as §1
Plasmodium berghei [24] = assay: Antiplasmodial activity against Plasmodium berghei infected in NMRI mice (Mus musculus) assessed as parasitaemia level at 44 mg/kg, perorally administered as 4 consecutive doses measured after 4 days post last dose relative to control; assay type: functional; conditions: route oral

| Compound | Ratio IC50 (Plasmodium falciparum [1]) | selectivity ratio [2] | Ratio IC50 (Plasmodium falciparum [3]) | Ratio IC50 (Plasmodium falciparum [4]) | Kd (Heme) [µM] | IC50 [12] [µM] | also measured |
| --- | --- | --- | --- | --- | --- | --- | --- |
| Clc1ccc(C(c2ccccc2)N2CCN(CCCNc3ccnc4cc(Cl)ccc34)CC2)cc1 (stereo unspecified) | 12 | 229 | 3.2 | 3.5 |  |  |  |
| Clc1ccc2c(NCCCN3CCN(C(c4ccccc4)(c4ccccc4)c4ccccc4)CC3)ccnc2c1 | 10 | 13600 | 2 | 4.2 | 5.4 |  | Activity (Plasmodium berghei [5]): <40%; Activity (Plasmodium berghei [6]): >99.9%; Survival (Plasmodium berghei [7]): 3 days; Survival (Plasmodium berghei [8]): 7 days; Survival (Plasmodium berghei [9]): 20 days; solubility [10]: Insoluble; Activity (Plasmodium berghei [11]): 99.7% |
| Clc1ccc2c(NCCCN3CCN(C(c4ccccc4)c4ccccc4)CC3)ccnc2c1 | 11 | 423 | 1.9 | 2.6 | 3 | 3.5 |  |
| Clc1ccc2c(NCCCN3CCN(C4C5CC6CC(C5)CC4C6)CC3)ccnc2c1 (stereo unspecified) | 10 | 69400 | 0.8 | 1.8 | 2.5 | 14 |  |
| Clc1ccc2c(NCCCCN3CCN(C(c4ccccc4)c4ccccc4)CC3)ccnc2c1 | 7.2 | 846 | 1.3 | 1.3 |  |  |  |
| CCN(CC)CCCC(C)Nc1ccnc2cc(Cl)ccc12 (stereo unspecified) [CHLOROQUINE] |  |  |  |  |  |  | Drug uptake [13]: 0.7 ×10⁻⁸ mol; Drug uptake [14]: 0.5 ×10⁻⁸ mol; inhibition (Plasmodium falciparum [15]): inactive; Survival (Plasmodium berghei [7]): 10 days; Survival (Plasmodium berghei [8]): 9 days; Survival (Plasmodium berghei [9]): 23 days; inhibition (Plasmodium falciparum [16]): inactive; inhibition (Plasmodium falciparum [17]): Active; inhibition (Plasmodium falciparum [18]): Active |
| Clc1ccc2c(NCCCN3CCCN(C4c5ccccc5-c5ccccc54)CC3)ccnc2c1 | 56 | 167 | 21 | 15 |  |  |  |
| CN(CCCN1c2ccccc2CCc2ccccc21)CCNc1ccnc2cc(Cl)ccc12 | 21 | 269 | 3.6 | 5.2 | 7.3 | 10 |  |
| Clc1ccc2c(NCCCN3CCNCC3)ccnc2c1 |  | 3380 | 4.3 | 6.8 |  |  |  |
| Clc1ccc2c(NCCCN3CCCN(C(c4ccccc4)c4ccccc4)CC3)ccnc2c1 | 15 | 171 | 4.8 | 4.1 |  |  |  |
| Clc1ccc2c(NCCN3CCCN(C4c5ccccc5-c5ccccc54)CC3)ccnc2c1 | 41 | 260 | 9.2 | 9.6 |  |  |  |
| Clc1ccc2c(NCCCN3CCN(CC(c4ccccc4)c4ccccc4)CC3)ccnc2c1 | 3.4 | 6970 | 0.5 | 3.3 |  |  |  |
| Fc1ccc(C(c2ccc(F)cc2)N2CCN(CCCNc3ccnc4cc(Cl)ccc34)CC2)cc1 | 34 | 1710 | 2 | 2.4 |  |  |  |
| Clc1ccc2c(NCCN3CCN(C(c4ccccc4)c4ccccc4)CC3)ccnc2c1 | 4.3 | 528 | 1 | 3.6 | 3.3 | 2.5 | Activity (Plasmodium berghei [5]): <40%; Activity (Plasmodium berghei [6]): >99.9%; Survival (Plasmodium berghei [7]): 3 days; Survival (Plasmodium berghei [8]): 8 days; Survival (Plasmodium berghei [9]): 16 days; Activity (Plasmodium berghei [11]): >99.9% |
| CN(CCCNc1ccnc2cc(Cl)ccc12)CCCN1c2ccccc2CCc2ccccc21 | 4 | 132 | 2.9 | 5.3 | 8.6 | 9 | Ratio [19]: 32000; Drug uptake [13]: 1.6 ×10⁻⁸ mol; Drug uptake [14]: 1.8 ×10⁻⁸ mol; Drug uptake [20]: 65000 µM; Activity (Plasmodium berghei [5]): 92%; Activity (Plasmodium berghei [6]): 96%; Survival (Plasmodium berghei [7]): 7 days; Survival (Plasmodium berghei [8]): 3 days; inhibition (Plasmodium falciparum [21]): Active; Survival (Plasmodium berghei [9]): 8 days; inhibition (Plasmodium falciparum [16]): inactive; Ratio [22]: 38000; Activity (Plasmodium berghei [11]): <40% |
| Clc1ccc(C(c2ccccc2)N2CCCN(CCCNc3ccnc4cc(Cl)ccc34)CC2)cc1 (stereo unspecified) | 22 | 158 | 6.6 | 5.7 |  |  |  |
| OCCN1CCN(C(c2ccccc2)c2ccccc2)CC1 | >2500 | > 50 | >2500 | >2500 |  |  |  |
| Clc1ccc(C(c2ccccc2)N2CCN(CCNc3ccnc4cc(Cl)ccc34)CC2)cc1 (stereo unspecified) | 10 | 700 | 2.6 | 2 |  |  |  |
| Clc1ccc2c(NCCN3CCC(NC(c4ccccn4)c4ccccn4)CC3)ccnc2c1 | 7.4 | 7310 | 1.1 | 3.9 | 1 | 2 | Survival (Plasmodium berghei [23]): >30 days; Activity (Plasmodium berghei [24]): >99.9% |
